Consider 16 compounds from ChEMBL document CHEMBL3813684, “A Prospective Virtual Screening Study: Enriching Hit Rates and Designing Focus Libraries To Find Inhibitors of PI3Kδ and PI3Kγ” (J Med Chem, 2016).

Assay [1] addresses PI3-kinase p110-delta/p85-alpha (Homo sapiens, UniProt O00329). Kind of assay: Inhibition of human full length recombinant His-tagged PIK3CD/PIK3R1 expressed in baculovirus expression system after 60 mins by LanthaScreen Eu binding assay in presence of kinase tracer 314. The method in brief: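 Binding displacement in 50 mM HEPES pH 7.5, 10 mM MgCl2, 1 mM EGTA, 0.01% Brij-35. Enzyme 0.5 nM with Eu-anti-GST antibody 2 nM added to pre-spotted compound, then tracer 314 10 nM (all final). Controls omit enzyme. 60 min at room temperature; TR-FRET read at excitation 320 nm, emission 615/665 nm. Results as pIC50.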
In general terms: TR-FRET usually uses a lanthanide donor and a delayed reading to cut background.

Assay [2] has as its target Phosphatidylinositol 4,5-bisphosphate 3-kinase catalytic subunit gamma isoform (Homo sapiens, UniProt P48736). Kind of assay: Inhibition of human PI3Kgamma using PIP2 as substrate by HTRF assay in presence of biotin-PIP3. The method in brief: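 HTRF enzyme assay: PI3Kγ added to mix of ATP, MgCl2 and PIP2 substrate (apparent Km 200 µM ATP, 15 µM PIP2). PIP3 product read by displacement of biotin-PIP3 from Eu-anti-GST antibody/GST-GRP1 PH domain/biotin-PIP3/streptavidin-APC complex. Primary screen at 10 µM, hits >2 SD from mean; confirmation in triplicate at 10 µM; dose response as pIC50.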

Chain of PI3-kinase p110-delta/p85-alpha (P27986 whole entry): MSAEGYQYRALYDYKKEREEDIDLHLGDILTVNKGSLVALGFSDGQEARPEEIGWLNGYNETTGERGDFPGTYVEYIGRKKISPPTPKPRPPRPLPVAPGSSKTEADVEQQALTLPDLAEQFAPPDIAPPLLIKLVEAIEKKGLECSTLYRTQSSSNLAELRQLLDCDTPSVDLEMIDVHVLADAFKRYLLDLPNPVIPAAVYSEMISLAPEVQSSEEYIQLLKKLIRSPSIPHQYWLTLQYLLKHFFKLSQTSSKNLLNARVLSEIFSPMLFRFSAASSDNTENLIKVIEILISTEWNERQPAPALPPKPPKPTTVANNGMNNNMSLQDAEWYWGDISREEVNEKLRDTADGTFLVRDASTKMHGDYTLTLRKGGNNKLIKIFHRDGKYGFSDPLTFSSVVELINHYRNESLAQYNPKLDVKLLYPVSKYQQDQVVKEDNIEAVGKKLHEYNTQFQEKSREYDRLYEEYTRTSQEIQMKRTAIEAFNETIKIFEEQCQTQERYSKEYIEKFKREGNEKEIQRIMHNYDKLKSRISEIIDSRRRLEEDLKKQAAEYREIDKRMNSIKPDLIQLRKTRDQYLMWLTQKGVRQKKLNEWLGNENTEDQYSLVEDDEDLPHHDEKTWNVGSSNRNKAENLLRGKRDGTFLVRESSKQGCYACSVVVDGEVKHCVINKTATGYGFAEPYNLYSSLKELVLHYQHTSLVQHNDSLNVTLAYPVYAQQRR
Chain of PI3-kinase p110-delta/p85-alpha (O00329 whole entry): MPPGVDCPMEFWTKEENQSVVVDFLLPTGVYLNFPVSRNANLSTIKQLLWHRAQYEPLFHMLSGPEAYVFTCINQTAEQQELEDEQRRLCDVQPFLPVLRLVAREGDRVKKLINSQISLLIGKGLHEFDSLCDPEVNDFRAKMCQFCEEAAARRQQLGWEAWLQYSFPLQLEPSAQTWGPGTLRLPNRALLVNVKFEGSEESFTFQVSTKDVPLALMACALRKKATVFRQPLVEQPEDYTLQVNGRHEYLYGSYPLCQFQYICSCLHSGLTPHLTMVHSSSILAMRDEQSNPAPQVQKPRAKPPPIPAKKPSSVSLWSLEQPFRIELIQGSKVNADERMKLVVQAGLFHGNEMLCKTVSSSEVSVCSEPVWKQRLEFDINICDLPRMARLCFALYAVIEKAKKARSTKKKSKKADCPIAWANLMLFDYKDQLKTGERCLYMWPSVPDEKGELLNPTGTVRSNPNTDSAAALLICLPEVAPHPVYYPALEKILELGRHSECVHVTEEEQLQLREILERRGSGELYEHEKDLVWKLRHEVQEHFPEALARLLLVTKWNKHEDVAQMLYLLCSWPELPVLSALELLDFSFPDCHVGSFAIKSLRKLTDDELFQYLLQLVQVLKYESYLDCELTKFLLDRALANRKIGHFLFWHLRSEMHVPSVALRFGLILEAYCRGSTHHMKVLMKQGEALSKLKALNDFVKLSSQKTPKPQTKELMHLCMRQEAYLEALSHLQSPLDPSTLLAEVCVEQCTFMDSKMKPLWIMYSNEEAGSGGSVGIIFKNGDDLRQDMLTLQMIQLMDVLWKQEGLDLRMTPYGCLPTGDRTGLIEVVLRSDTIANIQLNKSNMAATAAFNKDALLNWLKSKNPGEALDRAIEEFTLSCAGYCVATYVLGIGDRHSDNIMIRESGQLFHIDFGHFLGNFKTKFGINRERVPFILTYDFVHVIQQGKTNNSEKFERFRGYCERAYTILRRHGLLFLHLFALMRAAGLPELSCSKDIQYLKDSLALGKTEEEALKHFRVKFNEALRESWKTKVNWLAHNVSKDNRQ
Chain of Phosphatidylinositol 4,5-bisphosphate 3-kinase catalytic subunit gamma isoform (P48736 whole entry, the tested form may be a part, canonical isoform): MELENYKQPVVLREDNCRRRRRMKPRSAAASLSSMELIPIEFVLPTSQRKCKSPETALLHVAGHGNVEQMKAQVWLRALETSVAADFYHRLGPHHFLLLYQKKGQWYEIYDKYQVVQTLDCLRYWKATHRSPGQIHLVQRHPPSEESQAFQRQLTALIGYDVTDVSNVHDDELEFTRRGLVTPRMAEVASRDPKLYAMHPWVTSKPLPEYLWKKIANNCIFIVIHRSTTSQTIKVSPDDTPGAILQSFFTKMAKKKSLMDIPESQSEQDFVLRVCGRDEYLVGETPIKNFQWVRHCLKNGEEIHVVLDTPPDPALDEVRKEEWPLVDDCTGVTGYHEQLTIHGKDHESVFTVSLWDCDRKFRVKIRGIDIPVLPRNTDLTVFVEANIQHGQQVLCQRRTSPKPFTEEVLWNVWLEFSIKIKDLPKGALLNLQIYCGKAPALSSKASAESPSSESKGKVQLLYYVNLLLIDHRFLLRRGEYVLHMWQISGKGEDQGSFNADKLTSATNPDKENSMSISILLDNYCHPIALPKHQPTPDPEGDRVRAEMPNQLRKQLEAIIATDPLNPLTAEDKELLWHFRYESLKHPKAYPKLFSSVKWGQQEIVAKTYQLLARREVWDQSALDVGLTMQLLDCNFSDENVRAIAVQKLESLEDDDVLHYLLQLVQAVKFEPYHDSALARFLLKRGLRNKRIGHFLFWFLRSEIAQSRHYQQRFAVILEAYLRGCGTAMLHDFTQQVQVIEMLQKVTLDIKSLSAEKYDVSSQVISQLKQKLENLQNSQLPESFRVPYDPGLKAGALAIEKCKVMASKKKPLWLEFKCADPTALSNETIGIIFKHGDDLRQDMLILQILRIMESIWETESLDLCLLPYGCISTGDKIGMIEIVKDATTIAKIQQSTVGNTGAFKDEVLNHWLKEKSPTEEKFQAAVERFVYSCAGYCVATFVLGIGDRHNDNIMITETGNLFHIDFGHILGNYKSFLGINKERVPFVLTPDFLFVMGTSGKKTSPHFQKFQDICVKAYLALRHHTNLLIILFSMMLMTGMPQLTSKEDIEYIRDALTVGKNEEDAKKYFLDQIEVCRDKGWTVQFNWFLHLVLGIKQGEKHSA

In the case of `CN(Cc1ccccc1)c1ncnc2ccc(Br)cc12`, the IC50 in assay [1] is 6.92 µM. Regarding `Cc1nc2ccc(Cl)cn2c1-c1ccnc(N)n1`, the IC50 in assay [1] is 2.57 µM. Take `Cn1ccc2cc(-c3cnc4cnc(-c5cccc(C(N)=O)c5)cn34)ccc21`: the IC50 in assay [1] is 0.427 µM. With `O=C(C1CC=CCC1)N1CCCC(c2n[nH]c3ncccc23)C1` (stereo unspecified), the IC50 in assay [1] is 8.51 µM. In the case of `COc1cc(-c2cnn3ccc(Nc4ccc(C(C)C)cc4)nc23)ccc1O`, the IC50 in assay [2] is 2.4 µM.

For `c1ccc(CSc2nc(N3CCOCC3)c3sccc3n2)cc1`, in assay [1], the IC50 is 3.8 µM. As for `FC(F)(F)c1cc(Nc2nc3ccccc3s2)cc(C(F)(F)F)c1`, the IC50 in assay [2] was 5.5 µM. As for `c1cncc(CCNc2ccc3ncc(-c4cc5ccccc5s4)n3n2)c1`, the IC50 in assay [1] was 6.46 µM.

For `NC(=O)c1nc(-c2ccc3ncccc3c2)nc2c1[nH]c(=O)n2CCc1ccccc1`, the 50% inhibitory concentration (IC50) in assay [1] was 2.45 µM. For the compound `Clc1ccc2ncnc(NCCCc3ccccc3)c2c1`, in assay [1], the IC50 is 3.16 µM. For `Clc1ccc2ncnc(NCCOc3ccccc3)c2c1`, the IC50 in assay [1] was 5.5 µM. On the same count and under the same terms, the value for `CN1CCC(NCc2ccc(Nc3ncc4cnn([C@H]5C[C@@H]6CC[C@H]5C6)c4n3)cc2)CC1` was 0.339 µM.

With `COc1cc(Nc2ccn3ncc(-c4cccc(C(N)=O)c4)c3n2)cc(OC)c1OC`, the IC50 in assay [2] is 6.17 µM.

With `COc1cc(-c2cnc3ccc(NCc4ccco4)nn23)ccc1O`, the IC50 in assay [2] was 6.92 µM. `Cc1nn(-c2ccccc2)c2c1-c1nc(N)ncc1CC2`: the IC50 in assay [1] is 8.13 µM. `COc1cncc(-c2cnn3ccc(NC4CCC(O)CC4)nc23)c1` (stereo unspecified): in assay [2], the IC50 is 5.75 µM.

Broadly, the IC50 is the point on the concentration scale where inhibition reaches its midpoint.
